This note sets out measurements from ChEMBL document CHEMBL1145946, “Novel lavendamycin analogues as potent HIV-reverse transcriptase inhibitors: synthesis and evaluation of anti-reverse transcriptase activity of amide and ester analogues of lavendamycin” (J Med Chem, 2003).

One assay concerns H9. Briefly: Cellular cytotoxicity against human lymphocytic cell lines H-9. The format is functional. The method, boiled down:
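H-9 and CCRF-CEM human lymphocytic lines subcultured in complete RPMI 1640 with 10% FCS, without ConA or β-mercaptoethanol, at 6.25 × 10^5 and 2 × 10^6 cells/mL. Triplicate wells given a range of analogue concentrations at 37 °C, 5% CO2 for 48 h, then MTT 4-6 h, read at 600 nm. CC50 by linear interpolation versus untreated cells; data from both lines pooled.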

The next assay is filed under the species Mus musculus. Put plainly: Cellular cytotoxicity in normal mouse spleen stimulated with concanavalin A. The format is functional. Put shortly: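 Normal murine spleen cells at 2.5 × 10^6 or 5 × 10^6 cells/mL in complete RPMI 1640 with 10% FCS, stimulated with ConA 2.5 µg/mL. Analogue range added in triplicate, incubated 48 h at 37 °C, 5% CO2. MTT then added for 4-6 h, formazan dissolved in acidified 2-propanol, OD at 600 nm. CC50 by linear interpolation against untreated controls.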

Assay [1] concerns the target Human immunodeficiency virus type 1 reverse transcriptase (Human immunodeficiency virus 1, UniProt Q72547). Briefly: Inhibitory activity against HIV-reverse transcriptase (HIV-RT).

SMILES strings stand for the structures.

Turning to `CCCCOC(=O)c1cc2c([nH]c3ccccc32)c(-c2ccc3c(n2)C(=O)C(NC(=O)CCC)=CC3=O)n1` [LAV12], the half-maximal cytotoxic concentration (CC50) in the assay with H9 turned out to be 50 µM; in the assay filed under Mus musculus, 81 µM. Moreover, in assay [1], the 50% inhibitory concentration (IC50) was 5.8 µM.
On to `CC(=O)NC1=CC(=O)c2ccc(-c3[nH]c(C(N)=O)cc4c5ccccc5nc3-4)nc2C1=O`, for which the values for the CC50 with H9 and in the assay filed under Mus musculus were 95 µM and 50 µM, respectively. This compound came in with a 50% inhibitory concentration (IC50) in assay [1] of 12.7 µM.
In the same order, the values of `COC(=O)c1[nH]c(-c2ccc3c(n2)C(=O)C(NC(C)=O)=CC3=O)c2nc3ccccc3c-2c1C` are 31 µM, 62 µM and 15.1 µM.
In the same order, the values of `CC(=O)NC1=CC(=O)c2ccc(-c3[nH]c(C(=O)OCCOP(=O)(O)O)cc4c5ccccc5nc3-4)nc2C1=O` are 27 µM, 29 µM and 3 µM.
For `CC(=O)NC1=CC(=O)c2ccc(-c3[nH]c(C(=O)O)cc4c5ccccc5nc3-4)nc2C1=O` the same measures were 81 µM, 47 µM and 13.3 µM.
